Laboratory results published in ChEMBL document CHEMBL3085651, “Anti-cancer evaluation of carboxamides of furano-sesquiterpene carboxylic acids from the soft coral Sinularia kavarattiensis” (Bioorg Med Chem Lett, 2013).

Key:
THP-1 = assay: Cytotoxicity against human THP1 cells assessed as cell viability after 48 hrs by MTT assay; format: functional, cell-based; details: THP-1, 48 h
Summary of the method: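 THP-1 cells cultured in RPMI-1640 containing 2-mercaptoethanol and 10% FBS, humidified 5% CO2, 37 °C. They were seeded at 1 × 10^4 cells per well in 96-well plates and incubated with graded compound concentrations for 48 h. MTT was added for the final 1 h, and formazan was dissolved in DMSO for absorbance reading. IC50 is mean ± SD of three independent experiments.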

A549 = assay: Cytotoxicity against human A549 cells assessed as cell viability after 48 hrs by MTT assay; format: functional, cell-based; details: A549, 48 h
Summary of the method: (§1)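 A549 and HeLa cells grown in DMEM with non-essential amino acids and 10% FBS at 37 °C, 5% CO2. Subconfluent cells were trypsinized, plated at 1 × 10^4 cells per well in 96-well plates, and exposed to a range of concentrations for 48 h. MTT was added for 1 h, and formazan was dissolved in DMSO and read by absorbance. IC50 is mean ± SD of three independent experiments.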

MCF7 = assay: Cytotoxicity against human MCF7 cells assessed as cell viability after 48 hrs by MTT assay; format: functional, cell-based; details: MCF7, 48 h
Summary of the method: (§2)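 DU145 and MCF-7 cells grown in MEM with non-essential amino acids, 1 mM sodium pyruvate, […] bovine insulin and 10% FBS at 37 °C, 5% CO2. Cells were seeded at 1 × 10^4 per well in 96-well plates and treated at varied concentrations for 48 h. MTT reduction was measured over 1 h, with DMSO-solubilized formazan read by absorbance. IC50 is mean ± SD, n = 3 independent experiments.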

HeLa = assay: Cytotoxicity against human HeLa cells assessed as cell viability after 48 hrs by MTT assay; format: functional, cell-based; summary of the method: as §1
DU-145 = assay: Cytotoxicity against human DU145 cells assessed as cell viability after 48 hrs by MTT assay; format: functional, cell-based; details: DU-145, 48 h; summary of the method: as §2
Phospholipase A2 = molecular target: T1, Phospholipase A2 (Apis mellifera, UniProt P00630); assay: Inhibition of bee venom phospholipase A2
T1 sequence (P00630 whole entry): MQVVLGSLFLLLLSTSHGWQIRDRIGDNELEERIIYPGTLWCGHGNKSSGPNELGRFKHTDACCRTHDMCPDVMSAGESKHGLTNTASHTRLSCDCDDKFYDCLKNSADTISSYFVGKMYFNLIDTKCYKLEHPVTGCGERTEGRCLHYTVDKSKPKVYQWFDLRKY

Row | SMILES | IC50 (THP-1) [µM] | IC50 (A549) [µM] | IC50 (MCF7) [µM] | IC50 (HeLa) [µM] | IC50 (DU-145) [µM] | IC50 (Phospholipase A2) [µM]
1 | C=C/C(C)=C\CC/C(C)=C/c1cc(C(=O)O)co1 | 56.6 | 89.3 | 61.9 | 81 | 60.1 | 500
2 | C=C/C(C)=C/CC/C(C)=C/c1cc(C(=O)O)co1 | 39.8 | 89.7 | 74.5 | 80.4 | 38.9 | –
3 | C=C/C(C)=C\CC/C(C)=C/c1cc(C(=O)OC)co1 | 51.4 | 89.6 | 75.4 | 59.4 | 59.3 | –
4 | C=C/C(C)=C/CC/C(C)=C/c1cc(C(=O)OC)co1 | 25.8 | 28.6 | 28.9 | 35.5 | 25.1 | –
5 | C=C/C(C)=C\CC/C(C)=C/c1cc(C(=O)N2CCN(C)CC2)co1 | 20.8 | 23.6 | 27.9 | 30.5 | 24.1 | –
6 | C=C/C(C)=C\CC/C(C)=C/c1cc(C(=O)N2CCN(CC)CC2)co1 | 26.5 | 27.9 | 30.3 | 35.9 | 20.4 | –
7 | C=C/C(C)=C\CC/C(C)=C/c1cc(C(=O)N2CCN(c3ccccc3)CC2)co1 | 28.6 | 28.3 | 39.8 | 32.1 | 30.3 | –
8 | C=C/C(C)=C\CC/C(C)=C/c1cc(C(=O)N2CCN(Cc3ccccc3)CC2)co1 | 50.9 | 50.7 | 53.7 | 59.4 | 45.3 | –
9 | C=C/C(C)=C\CC/C(C)=C/c1cc(C(=O)N2CCN(Cc3ccc4c(c3)OCO4)CC2)co1 | 15.9 | 45.5 | 50.8 | 44.2 | 17.9 | –
10 | C=C/C(C)=C\CC/C(C)=C/c1cc(C(=O)N2CCN(C(c3ccccc3)c3ccccc3)CC2)co1 | 17.8 | 24.6 | 26.7 | 28.5 | 16.8 | –
11 | C=C/C(C)=C\CC/C(C)=C/c1cc(C(=O)Nc2ccc(C)cc2)co1 | 60.4 | 63.2 | 65.3 | 59.5 | 56.5 | –
12 | C=C/C(C)=C\CC/C(C)=C/c1cc(C(=O)NCCCNC(=O)c2coc(/C=C(\C)CC/C=C(/C)C=C)c2)co1 | 59 | 69.7 | 57.7 | 73.4 | 41.3 | –
